Experimental data as given in paper PMC7009771 (EFSA Journal, 2018).
In brackets after ≈: the same amount, converted by molar mass. Entries after “also recorded” stand apart in the source; their conditions may differ. Read-outs that look alike come from different tables or passages of the source.

Legend:
hERG ion channel = conditions: 10 μM; ref AVIVA, 2012; cited from earlier work
[1] = 24 h at 100°C, ref Senomyx, 2015, cited from earlier work
Balb/c 3T3 cells = conditions: based on 3T3 NRU test; ref CeeTox, 2013; cited from earlier work
CD [Crl:CD(SD)] rats [2] = experiment: 90-day oral toxicity study in rats; type: in vivo
Procedure, shortened: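 Candidate substance given by oral gavage to CD rats of both sexes for 13 weeks at up to 100 mg/kg bw per day, with doses chosen from a 28-day dietary range-finder. Margin of safety derived from the 90-day NOAEL against APET exposure estimates: chronic 3.8 (adult) or 9.5 (child) µg/kg bw per day, and acute 0.076 mg/kg bw for a 3-year-old child.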

[3] = heated for 24 h at 110°C; ref Senomyx, 2015; cited from earlier work
CYP2C19 [4] = conditions: 10 μM (~ […]), pooled human liver microsomes; ref Absorption Systems, 2013a; cited from earlier work
CD [Crl:CD(SD)] rats [5] = conditions: 90 days, gavage, rats males and females; ref Charles River (2014); cited from earlier work
humans = conditions: 112 subjects completed, ref Harrison Research Laboratories, 2014a,b; cited from earlier work
CD [Crl:CD(SD)] rats [6] = conditions: 28 days, gavage, rats males and females; ref Charles River (2013); cited from earlier work
[7] = ref Senomyx, 2015, cited from earlier work
[8] = system: 67 receptor binding assays for G-protein coupled receptors (GPCRs), ion channels, nuclear receptors and transporters; conditions: significant = ≥ 50% inhibition or stimulation; 67 assays; ref Ricerca, 2012; cited from earlier work
[9] = system: human peripheral blood lymphocytes (HPBL); conditions: ref Nucro-Technics (2013b), cited from earlier work; for relative cell growth (RCG) (test vs. solvent control) / relative mitotic index (RMI) (test vs. solvent control): 3-h exposure without S9-mix
[10] = in vitro; ref CiToxLab, 2014; cited from earlier work
bone marrow of CD-1 mice = conditions: ref WIL Research (2013a), cited from earlier work
[11] = system: Keratinocyte ARE-Reporter Cell Line KeratinoSens; conditions: in vitro; ref IIVS, 2013; cited from earlier work
CYP2C19 [12] = conditions: human liver microsomes; ref Absorption Systems, 2013b; cited from earlier work
[13] = 3-h exposure with S9-mix, 1.3 μg/mL
[14] = 3-h exposure with S9-mix, 2.5 μg/mL
[15] = 3-h exposure with S9-mix, 5.0 μg/mL
[16] = 20-h exposure without S9, 23 μg/mL
[17] = 20-h exposure without S9, 39 μg/mL
[18] = 20-h exposure without S9, 65 μg/mL
[19] = 20-h exposure without S9, 110 μg/mL

Cc1ccc(OCC(=O)N(Cc2cccs2)c2ccn[nH]2)cc1 [FL‐no: 16.133, 2‐(4‐methylphenoxy)‐N‐(1H‐pyrazol‐3‐yl)‐N‐(thiophen‐2‐ylmethyl)acetamide]
inhibition of hERG ion channel current (hERG ion channel): < 10% | percentage remaining ([1]; aqueous citric buffer pH 2.8): 90.1% | percentage remaining ([1]; aqueous citric buffer pH 4.0): 97.2% | percentage remaining ([1]; phosphoric acid buffer pH 7.1): 83.5% | phototoxic potential (Panel conclusion) (Balb/c 3T3 cells): does not anticipate that [FL‐no: 16.133] has a phototoxic potential | Margin of safety (CD [Crl:CD(SD)] rats [2]; Adult, 90-day NOAEL 100 mg/kg bw per day vs chronic APET 3.8 μg/kg bw per day): 26,300 | Margin of safety (CD [Crl:CD(SD)] rats [2]; Child, 90-day NOAEL 100 mg/kg bw per day vs chronic APET 9.5 μg/kg bw per day): 10,500 | MoE, acute exposure (CD [Crl:CD(SD)] rats [2]; children, 90-day NOAEL vs maximum acute dietary exposure about 0.08 mg/kg bw): more than 1,000 | Dry powder stability [3]: stable | CYP2C19 inhibition (CYP2C19 [4]): significant inhibition | Result: NOEL (CD [Crl:CD(SD)] rats [5]): NOEL: ≥ 100 mg/kg bw per day | skin sensitisation, HRIPT result (humans): negative result | Result: NOEL (CD [Crl:CD(SD)] rats [6]): NOEL: ≥ 100 mg/kg bw per day | Solubility in ethanol ([7]; 95% ethanol): > 308 mM | Solubility in water ([7]; pH = 7): 0.12 mM (≈ 0.0393 mg/mL) | Solubility in triacetine [7]: 40.47 mM (≈ 13.3 mg/mL) | responses in lead profiling receptor screen [8]: No significant responses | relative cell growth (RCG) [9, 13]: 109% | relative mitotic index (RMI) [9, 13]: 61% | relative cell growth (RCG) [9, 14]: 100% | relative mitotic index (RMI) [9, 14]: 55% | relative cell growth (RCG) [9, 15]: 121% | relative mitotic index (RMI) [9, 15]: 45% | relative cell growth (RCG) ([9]; 3-h exposure with S9-mix, 10 μg/mL): 130% | relative cell growth (RCG) ([9]; 3-h exposure with S9-mix, 20 μg/mL): 97% | relative cell growth (RCG) ([9]; 3-h exposure with S9-mix, 40 μg/mL): 84% | relative cell growth (RCG) ([9]; 3-h exposure with S9-mix, 80 μg/mL): 60% | relative cell growth (RCG) ([9]; 3-h exposure with S9-mix, 160 μg/mL): 11% | relative cell growth (RCG) (test vs. solvent control) ([9]; 35 μg/mL): 108% | relative mitotic index (RMI) (test vs. solvent control) ([9]; 35 μg/mL): 102% | relative cell growth (RCG) (test vs. solvent control) ([9]; 58 μg/mL): 93% | relative mitotic index (RMI) (test vs. solvent control) ([9]; 58 μg/mL): 88% | relative cell growth (RCG) (test vs. solvent control) ([9]; 97 μg/mL): 98% | relative mitotic index (RMI) (test vs. solvent control) ([9]; 97 μg/mL): 110% | relative cell growth (RCG) (test vs. solvent control) ([9]; 160 μg/mL): 60% | relative mitotic index (RMI) (test vs. solvent control) ([9]; 160 μg/mL): 48% | relative cell growth (RCG) (test vs. solvent control) ([9]; 270 μg/mL): 18% | relative cell growth (RCG) [9, 16]: 100% | relative mitotic index (RMI) [9, 16]: 106% | relative cell growth (RCG) [9, 17]: 97% | relative mitotic index (RMI) [9, 17]: 82% | relative cell growth (RCG) [9, 18]: 60% | relative mitotic index (RMI) [9, 18]: 57% | relative cell growth (RCG) [9, 19]: 56% | relative mitotic index (RMI) [9, 19]: 0% | relative cell growth (RCG) ([9]; 20-h exposure without S9, 180 μg/mL): 19% | skin sensitisation potential, DPRA [10]: may exhibit a skin sensitisation potential | ratio PCEs/TE (bone marrow toxicity) vs vehicle control (bone marrow of CD-1 mice; CD-1 mice, 1,000-2,000 mg/kg bw per day): No decrease | Micronucleus assay result (incidence of MNPCEs) (bone marrow of CD-1 mice; CD-1 mice, gavage, 1,000, 1,500 and 2,000 mg/kg bw per day, three consecutive days): No statistically significant increases; also recorded: Negative | clinical signs of toxicity (bone marrow of CD-1 mice; CD-1 mice, gavage, up to 2,000 mg/kg bw per day): No clinical signs of toxicity | skin sensitisation potential, KeratinoSens Assay [11]: may exhibit a skin sensitisation potential | time-dependent inhibition of CYP2C19 (CYP2C19 [12]): No evidence of time‐dependent CYP inhibition
